We go through 96 compounds from ChEMBL document CHEMBL4513216, “Probing the Open Global Health Chemical Diversity Library for Multistage-Active Starting Points for Next-Generation Antimalarials” (ACS Infect Dis, 2020).

The data set in a line: Toxicity liver stage against HepG2, at 10uM. It is filed as cell-based. More on the design: test concentration 10 uM, cell line HepG2-A16-CD81EGFP. The conditions noted are these: human, HepG2-A16-CD81EGFP cells; read-out: INHIBITION
The method in brief: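 Uninfected HepG2-A16-CD81EGFP cells, 3 × 10^3 per well, 1536-well, plated on prespotted compound at 10 μM final, parasite-free screening media added to match infected plates; puromycin 10 μM positive, DMSO 0.5% negative; run in parallel with 48 h PbLuc assay at 37 °C, 5% CO2; viability by CellTiter-Glo luminescence, normalized to controls.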
Consider `O=C1N(Cc2cccnc2)C[C@H]2CN(C3CCOCC3)CCN12`, for which the cytotoxicity at 10 µM was -9.7%.
Under `COc1cc(N2CCc3ncnc(-c4ccncc4)c3CC2)ncn1` stands 9.85%; under `COCC1CCCCN1C(=O)c1cc(Cn2ccc3ccccc32)[nH]n1` (stereo unspecified), -3.54%; under `CC1CCN(C(=O)CSCCN2CCOCC2)CC1`, 1.89%.
Under `Cc1cccc(CS(=O)(=O)c2nnc(N3CCOCC3)s2)c1` stands -3.48%; under `O=C(NCC1CCCOC1)c1ccc(-c2ccccc2)[nH]c1=O` (stereo unspecified), -12.2%; under `CC1CCN(C(=O)c2cc(NC(=O)c3ccccc3)n(C)n2)CC1`, 5.17%.
To `Cc1noc(C)c1CN1CCC2(CC1)NC(=O)CC2c1ccccc1` (stereo unspecified) belongs -109%; to `CN1CCC2(C=C(C(=O)N(C)C)c3ccccc32)CC1`, -102%; to `Fc1ccc(CN2CCC(c3n[nH]c4ncccc34)CC2)cc1F`, 9.12%.
As to `Cc1ccccc1-c1cc(NC(=O)NC2CC2)n(CCO)n1`, the cytotoxicity at 10 µM stood at 8.09%.
Turning to `c1cncc(-c2ccc3c(c2)CCC32CCN(Cc3ccco3)CC2)c1`, the cytotoxicity at 10 µM turned out to be 17.1%.
To `Cc1nc2n(n1)CCN(S(=O)(=O)c1ccc(OC(F)(F)F)cc1)C2` belongs -5.86%; to `CCCN1CCC(Nc2nc(CC)ns2)CC1`, -2.59%.
Under `O=C(CO[C@@H]1CC[C@H]2[C@H]1OCCN2CC1CCOCC1)N1CCCC1` stands -11.6%.
To `O=C(CN1CCCCCC1=O)NC1CCc2nccn2C1` (stereo unspecified) belongs 2.8%; to `CCS(=O)(=O)c1ccc(N2CCC(NC(=O)C(C)SC)CC2)cc1` (stereo unspecified), 7.99%.
Turning to `c1ccc2c(Cc3nnc([C@H]4CCN(C5CCC5)C4)o3)c[nH]c2c1`, the cytotoxicity at 10 µM is -0.0653%.
Take `Cc1nc2c(c(NC(C)C)n1)CCN(C(=O)CCO)CC2`: the cytotoxicity at 10 µM was -109%.
Under `CNC(=O)CN1CCO[C@H]2CN(C(=O)c3ccncc3F)C[C@H]21` stands -155%; under `Cc1cc(C(=O)Nc2nc3c(s2)CN(S(=O)(=O)C2CC2)CC3)c(C)o1`, 22.7%.
To `CCc1cccc2c(CC(=O)N(C)CCN(C)C)c(C)[nH]c12` belongs 1.26%; to `COc1ccc(CN2C[C@@H](F)[C@@H](OCc3nc4cnccc4[nH]3)C2)cn1`, 2.08%; to `CNC(=O)CN1C(=O)CCC12CCCN(CCc1ccccc1)C2` (stereo unspecified), 1.35%.
To `CN1C(=O)CC[C@@H]2[C@H]1CCN2S(=O)(=O)Cc1ccccc1` belongs -5.73%.
For the compound `O=C(c1csc(-c2cccs2)n1)N1CCN2CCCCC2C1` (stereo unspecified), the cytotoxicity at 10 µM is -3.04%.
To `CN(CCCc1cnn(C)c1)C(=O)C1CCCN(C2CCCC2)C1` (stereo unspecified) belongs -7.17%.
Under `O=C(N[C@@H]1CN(Cc2ccsc2)[C@@H]2CCCO[C@@H]21)C1CC1` stands -5.47%; under `COCCN1CCN(Cc2c(C3CCNCC3)[nH]c3ncccc23)CC1`, -23.2%.
To `Cc1[nH]c2ccccc2c1-c1ccnc(NCCN2CCOCC2)n1` belongs 7.12%; to `Cn1nccc1C(=O)Nc1cc(C(F)(F)F)c[nH]c1=O`, -6.54%; to `CCn1nc(C)cc1C(=O)NCc1nc(C)cc(C)n1`, -0.745%.
For the compound `CC1(C)CN=C(N2CCN(CCCN3CCOCC3)CC2)S1`, the cytotoxicity at 10 µM is -17.6%.
Under `Cn1cc(-c2nnc3sc(C4CC4)nn23)cn1` stands -3.08%; under `Cc1ccccc1OCC1CCCN(C(=O)Cc2c[nH]c(=O)[nH]c2=O)C1` (stereo unspecified), -136%; under `CC(C)N(C)Cc1cn2c(n1)CN(C(=O)Cc1ccccc1)CC2`, -135%.
Under `Cc1cc(C(F)(F)F)n2nc(C3CCCN3C3CCSCC3)cc2n1` (stereo unspecified) stands 1.77%.
Under `O=C(NCc1cc[nH]n1)N(CCCO)C1CCc2ccccc21` (stereo unspecified) stands -3.27%; under `CC(Cn1cncn1)NCc1csc2c1CCCC2` (stereo unspecified), -1.53%; under `O=S1(=O)CCN2C(=N1)Oc1ccc(S(=O)(=O)N3CCCC3)cc12`, 18.2%.
`CN(Cc1cccc(F)c1)C1CCN(CCc2ccccn2)CC1`: the cytotoxicity at 10 µM was -5.38%.
To `CCN(CC)C(CNS(=O)(=O)c1ccc(C(N)=O)cc1)c1ccco1` (stereo unspecified) belongs -8.64%.
To `CN(C(=O)Nc1cccc(C#N)c1)C1CCN(c2ccccn2)CC1` belongs 1.66%; to `Cc1cc(C2CCC2)nc(NCC(C)(C)N2CCOCC2)n1`, 11.5%.
To `COCC(=O)N1CCC2(CC1)CNc1ccc(F)cc12` belongs 12.2%; to `Cc1c[nH]c(C(=O)N2CCCC2c2ccc(C(=O)N3CCSCC3)s2)n1` (stereo unspecified), 2.73%; to `O=C1[C@H]2CN(Cc3cccs3)C[C@H]2CN1c1cncnc1`, -13.8%.
For `Cc1cc(F)ccc1CNCc1cccc(C(=O)N2CCCC2)c1`, the cytotoxicity at 10 µM was -10.8%.
Turning to `CC(C)COc1cncc(NCCc2nnc3ccccn23)n1`, the cytotoxicity at 10 µM amounted to 7.55%.
Under `CCCn1nnnc1COC(=O)C1COc2ccccc2O1` (stereo unspecified) stands 3.72%.
Under `CN1CCC2(CCN(Cc3nccs3)CC2)C1=O` stands -3.03%; under `CCOc1cc(N2CCN(C(=O)c3ccc(OC)cc3)CC2)nc(C)n1`, -10.2%; under `CC(Cn1cccn1)NC(=O)c1cccs1` (stereo unspecified), -4.26%.
Under `COCC1CCN(CCOc2ccc(C#N)cc2OC)CC1` stands 4.11%; under `CCN(Cc1ccncc1)Cc1c[nH]nc1-c1ccc(F)cc1`, -5.83%; under `Cc1nc(O)ccc1C(=O)NCc1ncccc1F`, 7.97%.
With `O=C(c1nn[nH]c1Nc1ccc(Cl)cc1)N1CCCCCC1`, the cytotoxicity at 10 µM is 34.5%.
Under `O=C1CC2(CCN(C(=O)c3ccccn3)CC2)Oc2c(Cl)cc(Cl)cc21` stands 1.73%; under `CC(C)(C)c1nnc(NCc2ccc(F)cc2)o1`, 6.88%.
Under `Cc1cccc(C2(C(=O)NCC(C)CN3CCCC3=O)CC2)c1` (stereo unspecified) stands -0.89%; under `O=C(NCCCOCC1CC1)Nc1ccc(F)cc1`, 3.09%; under `CC(C#N)CN(C)Cc1nc2c(cnn2C)c(=O)[nH]1` (stereo unspecified), -6.45%.
To `Cc1cnc2n(c1=O)C(CC(=O)NCc1cc(-c3cccs3)on1)CS2` (stereo unspecified) belongs -1.51%; to `CN(Cc1noc(C2CC2)n1)C1CCN(Cc2ccncc2)C1` (stereo unspecified), -10.6%; to `CCn1cc(CNC(=O)C(C)C)cn1`, 7.74%.
As to `Cn1ncc2c(N3CCN(CCC(N)=O)CC3)nc(C3CCCC3)nc21`, the cytotoxicity at 10 µM is -2.45%.
`Cc1ccc(C(=O)N2CCC3(CCC(=O)N(CCN(C)C)C3)CC2)nc1`: the cytotoxicity at 10 µM is -1.62%.
Under `CCNC(=O)N1C[C@@H]2OCC(=O)N(C)[C@@H]2C1` stands 7.65%; under `CCCc1noc(C2CCN(C(=O)CCn3nc(C)cc3C)CC2)n1`, 7.47%; under `Cc1ccc(-n2c(SCC(=O)O)nnc2-c2cccc(C)c2)cc1`, -2.05%.
Under `NC(=O)c1cc(C2CCCN(C(=O)CCc3ccsc3)C2)n[nH]1` (stereo unspecified) stands -5.79%; under `Cn1cc(C(=O)NCCCN2CCCCCC2=O)c(-c2cccnc2)n1`, -8.3%.
To `COCCn1ccc(NC(=O)Nc2ccc(C(N)=O)c(F)c2)n1` belongs 2.63%; to `CC(SCCC(=O)NC(N)=O)c1c(F)cccc1F` (stereo unspecified), 6.93%.
As to `Cc1cnn(CC2CCCCN2C(=O)c2cccc3c2OCO3)c1` (stereo unspecified), the cytotoxicity at 10 µM was -4.89%.
Under `O=C(CCCn1cncn1)N1CCC2(CC1)[C@H](O)C[C@@H]2OCCO` stands 5.3%; under `Cc1nc2ccccc2nc1CN1CCn2nc(CCC(=O)O)cc2C1`, -3.43%.
Under `CC(C(=O)N1CCN(Cc2ccc(C#N)cc2)CC1)n1ccnc1` (stereo unspecified) stands -9.71%; under `Cc1ccc(CN2CC[C@H](c3nnc(-c4ccco4)o3)C2)cc1`, -2.25%.
Consider `CS(=O)(=O)CCNC(=O)Nc1sc2ccccc2c1Cl`, for which the cytotoxicity at 10 µM is 41.7%.
Consider `CC(C)CC1(C(=O)NCc2nncn2C2CC2)CCC1`, for which the cytotoxicity at 10 µM is -1.22%.
For `Cn1c(Cn2cccn2)nnc1C1CCCN(c2ccncc2F)C1` (stereo unspecified), the cytotoxicity at 10 µM was -0.773%.
To `O=C(Cc1ccc(Br)cc1)N1CC(S(=O)(=O)C2CCCCC2)C1` belongs -1.13%; to `CN(C)S(=O)(=O)N1C[C@H]2CCC[C@@]2(COCc2ccccn2)C1`, 0.718%; to `CSc1ncccc1C(=O)NCc1ccc(N(C)C)cc1`, 4.74%.
To `CC(O)(CNc1ccc(Cl)c(C#N)n1)c1ccccc1` (stereo unspecified) belongs -9.06%.
To `O=C(C1CCC1)N1CCC(c2ncc3c(n2)CCNC3)CC1` belongs -25.1%.
For `O=C(c1cocn1)N1CC[C@H]2OCC[C@@]2(COc2ncccc2F)C1`, the cytotoxicity at 10 µM is -127%.
Under `Cc1nn(C)c(Cl)c1C1CCCN1C(=O)c1ccnc(N(C)C)c1` (stereo unspecified) stands -6.73%; under `COC(C)Cc1nc(-c2cnn3c(C)cc(C)nc23)no1` (stereo unspecified), -8.11%.
Consider `CN1C(=O)C2(CCN(C(=O)c3cccnc3)CC2)c2cccc(F)c21`, for which the cytotoxicity at 10 µM is -1.06%.
To `CN(C(=O)c1ccc(C#N)cc1)C1CCN(c2ccccn2)CC1` belongs -7.56%.
Under `COc1cc(Cl)ccc1C(=O)NCC(=O)Nc1nccs1` stands 6.62%.
Under `CC1CCCN(C(=O)NCCCn2cncn2)C1` (stereo unspecified) stands -3.98%; under `Cc1noc(CCNC(=O)C2CSCN2C(=O)C2CCCC2)n1` (stereo unspecified), -45%.
Consider `CN(C)C(=O)NCc1cc2n(n1)CCCN(CC1[C@H]3CNC[C@@H]13)C2` (stereo partly specified), for which the cytotoxicity at 10 µM is -5.77%.
